Source: ChEMBL document CHEMBL2157880, “Synthesis, antimycobacterial and antibacterial activity of ciprofloxacin derivatives containing a N-substituted benzyl moiety” (2012)
Values after ≈ are worked out from the molar mass of the structure shown.

How the values were obtained:
Format in all cases: functional
Enterococcus faecalis [1] = assay: Antibacterial activity against Enterococcus faecalis 10-7 after 18 to 24 hrs by NCCLS method
How it was run: (§1)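 Standard NCCLS (M100-S11) MIC testing against Gram-positive and Gram-negative strains. Plates were incubated at 35 °C for 18–24 h. The MIC was read as the lowest concentration giving complete inhibition of visible bacterial growth.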

[2] = tested on: Staphylococcus epidermidis; assay: Antibacterial activity against methicillin-sensitive Staphylococcus epidermidis 10-15 after 18 to 24 hrs by NCCLS method
How it was run: (§2)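 Incubated at 35 °C for 18–24 h under NCCLS (M100-S11) standards. MIC was read as the lowest concentration giving complete inhibition of visible bacterial growth.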

Escherichia coli [3] = assay: Antibacterial activity against Escherichia coli 10-2 after 18 to 24 hrs by NCCLS method; how it was run: as §1
Pseudomonas aeruginosa [4] = assay: Antibacterial activity against Pseudomonas aeruginosa 10-5 after 18 to 24 hrs by NCCLS method; how it was run: as §1
Enterococcus faecalis [5] = assay: Antibacterial activity against Enterococcus faecalis 10-5 after 18 to 24 hrs by NCCLS method; how it was run: as §1
Enterococcus faecium [6] = assay: Ratio of compound MIC to ciprofloxacin MIC for Enterococcus faecium 10-6
Enterococcus faecium [7] = assay: Antibacterial activity against Enterococcus faecium 10-9 after 18 to 24 hrs by NCCLS method; how it was run: as §1
Pseudomonas aeruginosa [8] = assay: Antibacterial activity against Pseudomonas aeruginosa 10-15 after 18 to 24 hrs by NCCLS method; how it was run: as §1
Staphylococcus aureus [9] = assay: Antibacterial activity against methicillin-resistant Staphylococcus aureus 10-13 after 18 to 24 hrs by NCCLS method; how it was run: as §2
Staphylococcus aureus [10] = assay: Ratio of compound MIC to ciprofloxacin MIC for methicillin-sensitive Staphylococcus aureus 10-11
Pseudomonas aeruginosa [11] = assay: Antibacterial activity against Pseudomonas aeruginosa 10-9 after 18 to 24 hrs by NCCLS method; how it was run: as §1
Pseudomonas aeruginosa [12] = assay: Antibacterial activity against Pseudomonas aeruginosa 10-12 after 18 to 24 hrs by NCCLS method; how it was run: as §1
Staphylococcus aureus [13] = assay: Ratio of compound MIC to ciprofloxacin MIC for methicillin-sensitive Staphylococcus aureus 10-13
Staphylococcus aureus [14] = assay: Antibacterial activity against methicillin-sensitive Staphylococcus aureus 10-13 after 18 to 24 hrs by NCCLS method; how it was run: as §1
Klebsiella pneumoniae [15] = assay: Antibacterial activity against extended spectrum beta-lactamases producing Klebsiella pneumoniae 10-3 after 18 to 24 hrs by NCCLS method; how it was run: as §1
Klebsiella pneumoniae [16] = assay: Antibacterial activity against Klebsiella pneumoniae 10-4 after 18 to 24 hrs by NCCLS method; how it was run: as §1
[17] = tested on: Staphylococcus epidermidis; assay: Ratio of compound MIC to ciprofloxacin MIC for methicillin-sensitive Staphylococcus epidermidis 10-15
Staphylococcus aureus [18] = assay: Antibacterial activity against methicillin-sensitive Staphylococcus aureus 10-11 after 18 to 24 hrs by NCCLS method; how it was run: as §1
Klebsiella pneumoniae [19] = assay: Antibacterial activity against extended spectrum beta-lactamases producing Klebsiella pneumoniae 10-1 after 18 to 24 hrs by NCCLS method; how it was run: as §1
Enterococcus faecalis [20] = assay: Ratio of compound MIC to ciprofloxacin MIC for Enterococcus faecalis 10-7
Enterococcus faecium [21] = assay: Ratio of compound MIC to ciprofloxacin MIC for Enterococcus faecium 10-9
Escherichia coli [22] = assay: Antibacterial activity against extended spectrum beta-lactamases producing Escherichia coli 10-3 after 18 to 24 hrs by NCCLS method; how it was run: as §1
[23] = tested on: Staphylococcus epidermidis; assay: Antibacterial activity against methicillin-resistant Staphylococcus epidermidis 10-10 after 18 to 24 hrs by NCCLS method; how it was run: as §2
Pseudomonas aeruginosa [24] = assay: Antibacterial activity against Pseudomonas aeruginosa 10-20 after 18 to 24 hrs by NCCLS method; how it was run: as §1
Pseudomonas aeruginosa [25] = assay: Antibacterial activity against Pseudomonas aeruginosa 10-18 after 18 to 24 hrs by NCCLS method; how it was run: as §1
Staphylococcus aureus [26] = assay: Antibacterial activity against methicillin-resistant Staphylococcus aureus 10-11 after 18 to 24 hrs by NCCLS method; how it was run: as §2
Streptococcus pneumoniae [27] = assay: Antibacterial activity against Streptococcus pneumoniae 10-6 after 18 to 24 hrs by NCCLS method; how it was run: as §1
Staphylococcus aureus [28] = assay: Ratio of compound MIC to ciprofloxacin MIC for Staphylococcus aureus ATCC 2592
[29] = tested on: Staphylococcus epidermidis; assay: Antibacterial activity against methicillin-sensitive Staphylococcus epidermidis 10-11 after 18 to 24 hrs by NCCLS method; how it was run: as §1
Enterococcus faecalis [30] = assay: Ratio of compound MIC to ciprofloxacin MIC for Enterococcus faecalis 10-6
Staphylococcus aureus [31] = assay: Antibacterial activity against methicillin-sensitive Staphylococcus aureus 10-14 after 18 to 24 hrs by NCCLS method; how it was run: as §1
Escherichia coli [32] = assay: Antibacterial activity against Escherichia coli ATCC 25922 after 18 to 24 hrs by NCCLS method; how it was run: as §1
Streptococcus pneumoniae [33] = assay: Antibacterial activity against Streptococcus pneumoniae 10-1 after 18 to 24 hrs by NCCLS method; how it was run: as §1
Enterococcus faecium [34] = assay: Antibacterial activity against Enterococcus faecium 10-6 after 18 to 24 hrs by NCCLS method; how it was run: as §1
Escherichia coli [35] = assay: Antibacterial activity against extended spectrum beta-lactamases producing Escherichia coli 10-2 after 18 to 24 hrs by NCCLS method; how it was run: as §1
Escherichia coli [36] = assay: Antibacterial activity against extended spectrum beta-lactamases producing Escherichia coli 10-4 after 18 to 24 hrs by NCCLS method; how it was run: as §1
[37] = tested on: Staphylococcus epidermidis; assay: Ratio of compound MIC to ciprofloxacin MIC for methicillin-sensitive Staphylococcus epidermidis 10-11
Staphylococcus aureus [38] = assay: Antibacterial activity against Staphylococcus aureus ATCC 2592 after 18 to 24 hrs by NCCLS method; how it was run: as §1
Escherichia coli [39] = assay: Antibacterial activity against Escherichia coli 10-1 after 18 to 24 hrs by NCCLS method; how it was run: as §1
Klebsiella pneumoniae [40] = assay: Antibacterial activity against Klebsiella pneumoniae 10-3 after 18 to 24 hrs by NCCLS method; how it was run: as §1
Staphylococcus aureus [41] = assay: Antibacterial activity against methicillin-resistant Staphylococcus aureus 10-15 after 18 to 24 hrs by NCCLS method; how it was run: as §2
Klebsiella pneumoniae [42] = assay: Antibacterial activity against extended spectrum beta-lactamases producing Klebsiella pneumoniae 10-2 after 18 to 24 hrs by NCCLS method; how it was run: as §1
Klebsiella pneumoniae [43] = assay: Antibacterial activity against Klebsiella pneumoniae 10-2 after 18 to 24 hrs by NCCLS method; how it was run: as §1
[44] = tested on: Staphylococcus epidermidis; assay: Antibacterial activity against methicillin-resistant Staphylococcus epidermidis 10-13 after 18 to 24 hrs by NCCLS method; how it was run: as §2
Streptococcus pneumoniae [45] = assay: Ratio of compound MIC to ciprofloxacin MIC for Streptococcus pneumoniae 10-6
Escherichia coli [46] = assay: Antibacterial activity against Escherichia coli 10-3 after 18 to 24 hrs by NCCLS method; how it was run: as §1
Enterococcus faecalis [47] = assay: Ratio of compound MIC to ciprofloxacin MIC for Enterococcus faecalis 10-5
Streptococcus pneumoniae [48] = assay: Ratio of compound MIC to ciprofloxacin MIC for Streptococcus pneumoniae 10-1
Enterococcus faecalis [49] = assay: Antibacterial activity against Enterococcus faecalis 10-6 after 18 to 24 hrs by NCCLS method; how it was run: as §1
Staphylococcus aureus [50] = assay: Ratio of compound MIC to ciprofloxacin MIC for methicillin-sensitive Staphylococcus aureus 10-14
[51] = tested on: Mycobacterium tuberculosis; assay: Antimycobacterial activity against Mycobacterium tuberculosis H37Rv ATCC 27294 by microplate alamar blue assay
How it was run: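 Microplate Alamar Blue fluorescence assay on strain H37Rv ATCC 27294. MIC was the lowest concentration cutting fluorescence by ≥90% against the mean of replicate bacterium-only controls.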

## COc1ccc(CN2CCN(c3cc4c(cc3F)c(=O)c(C(=O)O)cn4C3CC3)CC2)cc1
Enterococcus faecalis [1]
  MIC: 8 µg/mL (≈ 17.7 µM)
[2]
  MIC: 8 µg/mL (≈ 17.7 µM)
Escherichia coli [3]
  MIC: 8 µg/mL (≈ 17.7 µM)
Pseudomonas aeruginosa [4]
  MIC: 4 µg/mL (≈ 8.86 µM)
Enterococcus faecalis [5]
  MIC: 4 µg/mL (≈ 8.86 µM)
Enterococcus faecium [6]
  Ratio: 2
Enterococcus faecium [7]
  MIC: 16 µg/mL (≈ 35.4 µM)
Pseudomonas aeruginosa [8]
  MIC: 2 µg/mL (≈ 4.43 µM)
Staphylococcus aureus [9]
  MIC: 16 µg/mL (≈ 35.4 µM)
Staphylococcus aureus [10]
  Ratio: 2
Pseudomonas aeruginosa [11]
  MIC: 4 µg/mL (≈ 8.86 µM)
Pseudomonas aeruginosa [12]
  MIC: 2 µg/mL (≈ 4.43 µM)
Staphylococcus aureus [13]
  Ratio: 2
Staphylococcus aureus [14]
  MIC: 0.25 µg/mL (≈ 0.554 µM)
Klebsiella pneumoniae [15]
  MIC: > 128 µg/mL
Klebsiella pneumoniae [16]
  MIC: > 128 µg/mL
[17]
  Ratio: 2
Staphylococcus aureus [18]
  MIC: 0.125 µg/mL (≈ 0.277 µM)
Klebsiella pneumoniae [19]
  MIC: > 128 µg/mL
Enterococcus faecalis [20]
  Ratio: 2
Enterococcus faecium [21]
  Ratio: 2
Escherichia coli [22]
  MIC: > 128 µg/mL
[23]
  MIC: 8 µg/mL (≈ 17.7 µM)
Pseudomonas aeruginosa [24]
  MIC: 4 µg/mL (≈ 8.86 µM)
Pseudomonas aeruginosa [25]
  MIC: 4 µg/mL (≈ 8.86 µM)
Staphylococcus aureus [26]
  MIC: 16 µg/mL (≈ 35.4 µM)
Streptococcus pneumoniae [27]
  MIC: 16 µg/mL (≈ 35.4 µM)
Staphylococcus aureus [28]
  Ratio: 2
[29]
  MIC: 0.5 µg/mL (≈ 1.11 µM)
Enterococcus faecalis [30]
  Ratio: 2
Staphylococcus aureus [31]
  MIC: 0.25 µg/mL (≈ 0.554 µM)
Escherichia coli [32]
  MIC: 0.125 µg/mL (≈ 0.277 µM)
Streptococcus pneumoniae [33]
  MIC: 1 µg/mL (≈ 2.21 µM)
Enterococcus faecium [34]
  MIC: 1 µg/mL (≈ 2.21 µM)
Escherichia coli [35]
  MIC: > 128 µg/mL
Escherichia coli [36]
  MIC: 8 µg/mL (≈ 17.7 µM)
[37]
  Ratio: 2
Staphylococcus aureus [38]
  MIC: 0.06 µg/mL (≈ 0.133 µM)
Escherichia coli [39]
  MIC: > 128 µg/mL
Klebsiella pneumoniae [40]
  MIC: 4 µg/mL (≈ 8.86 µM)
Staphylococcus aureus [41]
  MIC: 4 µg/mL (≈ 8.86 µM)
Klebsiella pneumoniae [42]
  MIC: > 128 µg/mL
Klebsiella pneumoniae [43]
  MIC: > 128 µg/mL
[44]
  MIC: 8 µg/mL (≈ 17.7 µM)
Streptococcus pneumoniae [45]
  Ratio: 2
Escherichia coli [46]
  MIC: 8 µg/mL (≈ 17.7 µM)
Enterococcus faecalis [47]
  Ratio: 2
Streptococcus pneumoniae [48]
  Ratio: 2
Enterococcus faecalis [49]
  MIC: 32 µg/mL (≈ 70.9 µM)
Staphylococcus aureus [50]
  Ratio: 2
[51]
  MIC: 1 µg/mL (≈ 2.21 µM)

## COc1cc(CN2CCN(c3cc4c(cc3F)c(=O)c(C(=O)O)cn4C3CC3)CC2)cc(OC)c1OC
Enterococcus faecalis [1]
  MIC: 64 µg/mL (≈ 125 µM)
[2]
  MIC: 32 µg/mL (≈ 62.6 µM)
Escherichia coli [3]
  MIC: 32 µg/mL (≈ 62.6 µM)
Pseudomonas aeruginosa [4]
  MIC: 32 µg/mL (≈ 62.6 µM)
Enterococcus faecalis [5]
  MIC: 8 µg/mL (≈ 15.6 µM)
Enterococcus faecium [7]
  MIC: 32 µg/mL (≈ 62.6 µM)
Pseudomonas aeruginosa [8]
  MIC: 64 µg/mL (≈ 125 µM)
Staphylococcus aureus [9]
  MIC: 128 µg/mL (≈ 250 µM)
Pseudomonas aeruginosa [11]
  MIC: 32 µg/mL (≈ 62.6 µM)
Pseudomonas aeruginosa [12]
  MIC: 32 µg/mL (≈ 62.6 µM)
Staphylococcus aureus [14]
  MIC: 0.5 µg/mL (≈ 0.977 µM)
Klebsiella pneumoniae [15]
  MIC: > 128 µg/mL
Klebsiella pneumoniae [16]
  MIC: > 128 µg/mL
Staphylococcus aureus [18]
  MIC: 0.25 µg/mL (≈ 0.489 µM)
Klebsiella pneumoniae [19]
  MIC: > 128 µg/mL
Escherichia coli [22]
  MIC: > 128 µg/mL
[23]
  MIC: 32 µg/mL (≈ 62.6 µM)
Pseudomonas aeruginosa [24]
  MIC: 64 µg/mL (≈ 125 µM)
Pseudomonas aeruginosa [25]
  MIC: 128 µg/mL (≈ 250 µM)
Staphylococcus aureus [26]
  MIC: 64 µg/mL (≈ 125 µM)
Streptococcus pneumoniae [27]
  MIC: 64 µg/mL (≈ 125 µM)
[29]
  MIC: 0.5 µg/mL (≈ 0.977 µM)
Staphylococcus aureus [31]
  MIC: 0.25 µg/mL (≈ 0.489 µM)
Escherichia coli [32]
  MIC: 1 µg/mL (≈ 1.95 µM)
Streptococcus pneumoniae [33]
  MIC: 4 µg/mL (≈ 7.82 µM)
Enterococcus faecium [34]
  MIC: 4 µg/mL (≈ 7.82 µM)
Escherichia coli [35]
  MIC: > 128 µg/mL
Escherichia coli [36]
  MIC: > 128 µg/mL
Staphylococcus aureus [38]
  MIC: 0.25 µg/mL (≈ 0.489 µM)
Escherichia coli [39]
  MIC: > 128 µg/mL
Klebsiella pneumoniae [40]
  MIC: 32 µg/mL (≈ 62.6 µM)
Staphylococcus aureus [41]
  MIC: 32 µg/mL (≈ 62.6 µM)
Klebsiella pneumoniae [42]
  MIC: > 128 µg/mL
Klebsiella pneumoniae [43]
  MIC: > 128 µg/mL
[44]
  MIC: 32 µg/mL (≈ 62.6 µM)
Escherichia coli [46]
  MIC: > 128 µg/mL
Enterococcus faecalis [49]
  MIC: 64 µg/mL (≈ 125 µM)
[51]
  MIC: 32 µg/mL (≈ 62.6 µM)
